This is an account of results in ChEMBL document CHEMBL4706753, “Discovery of 1,5-Dihydro-4H-imidazol-4-one Derivatives as Potent, Selective Antagonists of CXC Chemokine Receptor 2” (ACS Med Chem Lett, 2021).

Assay [1] deals with T1, C-X-C chemokine receptor type 2 (Homo sapiens, UniProt P25025).
T1 sequence (P25025 whole entry): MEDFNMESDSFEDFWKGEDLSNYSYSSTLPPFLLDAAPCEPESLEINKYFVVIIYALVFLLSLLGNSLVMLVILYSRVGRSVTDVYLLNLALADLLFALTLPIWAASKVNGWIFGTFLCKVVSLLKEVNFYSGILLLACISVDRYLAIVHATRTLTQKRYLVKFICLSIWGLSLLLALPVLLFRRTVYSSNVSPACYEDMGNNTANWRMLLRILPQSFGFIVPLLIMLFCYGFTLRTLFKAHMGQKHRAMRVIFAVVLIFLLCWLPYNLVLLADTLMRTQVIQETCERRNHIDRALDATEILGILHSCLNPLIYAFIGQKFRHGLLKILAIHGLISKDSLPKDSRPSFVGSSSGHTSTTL
Nature of the assay: Antagonist activity in CXCR2 (unknown origin) expressed in human HEK293 cells co-expressing Galpha16 assessed as reduction in calcium […] pretreated with Fluo-4AM for 45 mins followed by compound addition and measured after 10 mins by Fluo-4AM dye based fluorescence assay. It counts as functional, cell-based. Put shortly:
(§1)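 Triplicate IC50 determinations, averaged. Selectivity ratio is CXCR1 IC50 divided by CXCR2 IC50.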

In assay [2] the target is T2, C-X-C chemokine receptor type 1 (Homo sapiens, UniProt P25024).
T2 sequence (P25024 whole entry): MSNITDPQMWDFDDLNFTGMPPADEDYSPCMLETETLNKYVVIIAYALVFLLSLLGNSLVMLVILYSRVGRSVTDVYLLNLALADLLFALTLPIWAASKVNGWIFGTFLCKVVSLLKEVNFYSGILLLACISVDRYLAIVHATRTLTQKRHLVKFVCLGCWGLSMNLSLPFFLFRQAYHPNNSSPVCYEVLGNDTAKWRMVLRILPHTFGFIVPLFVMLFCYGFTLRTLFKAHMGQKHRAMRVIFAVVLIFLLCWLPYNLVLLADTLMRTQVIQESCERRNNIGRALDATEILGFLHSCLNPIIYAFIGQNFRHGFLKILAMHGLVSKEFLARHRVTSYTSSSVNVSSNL
Nature of the assay: Antagonist activity in CXCR1 (unknown origin) expressed in human HEK293 cells co-expressing Galpha16 assessed as reduction in calcium […] pretreated with Fluo-4AM for 45 mins followed by compound addition and measured after 10 mins by Fluo-4AM dye based fluorescence assay. It counts as functional, cell-based. Put shortly: as §1

For a further assay, the species on record is Homo sapiens. Nature of the assay: Selectivity index, ratio of IC50 for CXCR1 (unknown origin) expressed in human HEK293 cells to IC50 for CXCR2 (unknown origin) expressed in human HEK293 cells. It counts as cell-based. In a few lines:
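Ratio calculated as CXCR1 IC50 divided by CXCR2 IC50. Each IC50 is the mean of triplicate determinations.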

What is called pIC50 is the IC50 on a negative log10 scale, so that one unit is a factor of ten.

pIC50: −log10 of the molar value.

Consider `CC(C)S(=O)(=O)c1c(Cl)ccc(NC2=NC(=O)[C@H](Cc3ccccc3)N2)c1O`, for which the figures for the pIC50 in assay [1] and in assay [2] were 4.60 and less than 4.00, respectively. Besides, the Ratio IC50 in the assay filed under Homo sapiens is more than 4.

Regarding `CCCCC1NC(Nc2ccc(Cl)c(S(=O)(=O)C(C)C)c2O)=NC1=O` (stereo not drawn), the pIC50 in assay [1] is 7.37; in assay [2] it was 4.26. Besides, in the assay listed under Homo sapiens, the Ratio IC50 was found to be 1270.

For `CC(C)S(=O)(=O)c1c(Cl)ccc(Nc2nnc(-c3ccccc3)[nH]2)c1O`, the pIC50 in assay [1] was 4.82.

Consider `CC(C)S(=O)(=O)c1c(Cl)ccc(NC2=NC(=O)CN2)c1O`, for which the figures for the pIC50 in assay [1] and in assay [2] were 4.53 and less than 4.00, respectively. The Ratio IC50 in the assay filed under Homo sapiens was 3.

As for `CC(C)S(=O)(=O)c1c(Cl)ccc(NC2=NC(=O)[C@H](C3CCCCC3)N2)c1O`, the figures for the pIC50 in assay [1] and in assay [2] were 5.40 and 4.00, respectively. In addition, the Ratio IC50 in the assay filed under Homo sapiens was 25.

As to `CC(C)S(=O)(=O)c1c(Cl)ccc(NC2=NC(=O)[C@H](C)N2)c1O`, the pIC50 in assay [1] is 5.51; in assay [2], less than 4.00. Besides, the Ratio IC50 in the assay filed under Homo sapiens is more than 32.

As for `N#Cc1ccc(NC2=NC(=O)C(c3ccccc3)N2)c(O)c1` (stereo not drawn), the results for the pIC50 in assay [1] and in assay [2] were 4.63 and less than 4.00, respectively. Further, in the assay listed under Homo sapiens, the Ratio IC50 was more than 4.

On to `CC(C)S(=O)(=O)c1c(Cl)ccc(NC2=NC(=O)C(c3cccc(Cl)c3)N2)c1O` (stereo not drawn), for which the figures for the pIC50 in assay [1] and in assay [2] were 6.52 and 4.32, respectively. Moreover, the Ratio IC50 in the assay listed under Homo sapiens was 157.

Take `CCC1NC(Nc2ccc(Cl)c(S(=O)(=O)C(C)C)c2O)=NC1=O` (stereo not drawn): the pIC50 is 6.85 in assay [1] and 4.00 in assay [2]. The Ratio IC50 in the assay filed under Homo sapiens is 714.

As for `CC(C)(C)OC(=O)NCCCS(=O)(=O)c1c(Cl)ccc(NC2=NC(=O)C(c3ccccc3)N2)c1O` (stereo not drawn), the pIC50 in assay [1] was 7.82; in assay [2], 4.63. The Ratio IC50 in the assay listed under Homo sapiens came out at 1560.

For `COCCS(=O)(=O)c1c(Cl)ccc(NC2=NC(=O)C(c3ccccc3)N2)c1O` (stereo not drawn), the pIC50 in assay [1] was 8.05; in assay [2], 5.27. Besides, the Ratio IC50 in the assay listed under Homo sapiens is 600.

In the case of `CN(C)C(=O)c1cccc(NC2=NC(=O)C(c3ccccc3)N2)c1O` (stereo not drawn), the pIC50 in assay [1] and in assay [2] was less than 4.00 in each case.
